Assay results from ChEMBL document CHEMBL4152356, “Amphipathic sulfonamidobenzamides mimicking small antimicrobial marine natural products; investigation of antibacterial and anti-biofilm activity against antibiotic resistant clinical isolates” (Bioorg Med Chem, 2018).
Activity calls are given as the source filed them.

Experiments:
[1] = tested on: Staphylococcus aureus; assay: Antibacterial activity against Staphylococcus aureus ATCC 9144 after 48 hrs by microdilution method; assay type: functional; settings: ATCC 9144, 48 h
Summary of the method: (§1)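 Broth microdilution (CLSI M07-A9, modified) in Mueller-Hinton broth; inoculum about 2.5-3 × 10^4 cells/ml mixed 1:1 with serial compound dilutions. Stock solutions in up to 100% DMSO, final DMSO ≤1%. Incubated 35 °C for 48 h.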

[2] = tested on: Staphylococcus epidermidis; assay: Antibacterial activity against methicillin resistant Staphylococcus epidermidis RP62A ATCC 35984/CCUG 31568 after 48 hrs by microdilution method; assay type: functional; settings: RP62A ATCC 35984/CCUG 31568, 48 h
Summary of the method: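 Broth microdilution (modified CLSI M07-A9) against the MRSE reference strain. Inoculum of about 2.5-3 × 10^4 cells/ml in Mueller-Hinton broth mixed 1:1 with serial compound dilutions; final DMSO ≤1%. Incubated 35 °C, 48 h.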

[3] = tested on: Bacillus subtilis; assay: Antibacterial activity against Bacillus subtilis 168 ATCC 23857 after 48 hrs by microdilution method; assay type: functional; settings: subsp. subtilis str. 168 ATCC 23857, 48 h; summary of the method: as §1
[4] = tested on: Corynebacterium glutamicum; assay: Antibacterial activity against Corynebacterium glutamicum ATCC 13032 after 48 hrs by microdilution method; assay type: functional; settings: ATCC 13032, 48 h; summary of the method: as §1
[5] = tested on: Escherichia coli; assay: Antibacterial activity against Escherichia coli ATCC 25922 after 48 hrs by microdilution method; assay type: functional; settings: ATCC 25922, 48 h; summary of the method: as §1
[6] = tested on: Pseudomonas aeruginosa; assay: Antibacterial activity against Pseudomonas aeruginosa PAO1 DSM 19880 ATCC 15692 after 48 hrs by microdilution method; assay type: functional; settings: PAO1 DSM 19880 ATCC 15692, 48 h; summary of the method: as §1
[7] = tested on: Erythrocyte; assay: Hemolytic activity against human RBC measured after 1 hr; assay type: cell-based
Summary of the method: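 Washed human RBCs from a healthy donor (heparinized) at 10% in PBS pH 7.4, mixed 9:1 with serial compound dilutions, 37 °C for 1 h. Baseline set by 0.5% DMSO in 50% PBS, 100% lysis by 0.05% Triton X-100. EC50 is the concentration giving 50% lysis.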

[8] = tested on: MRC5; assay: Cytotoxicity against human MRC5 cells after 72 hrs by MTS assay; assay type: cell-based; settings: MRC5, 72 h
Summary of the method: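 MRC-5 lung fibroblasts in DMEM with 10% FBS, 37 °C, 5% CO2; seeded at 4000 cells/well, adhered 24 h, medium replaced. Two-fold dilutions up to 100 µg/ml for 72 h, then MTS for 1 h and absorbance at 485 nm. Controls were 1% DMSO (negative) and 0.5% Triton X-100 (positive). EC50 is the concentration giving 50% inhibition of survival.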

[9] = Selectivity index, ratio of EC50 for human RBC to MIC for methicillin resistant Staphylococcus epidermidis RP62A ATCC 35984/CCUG 31568; assay type: toxicity; settings: human red blood cells (RBC), read-out: Selectivity Index
Summary of the method: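 SI = hemolytic EC50 / MRSE MIC. Hemolysis: washed human RBCs (heparinized blood, healthy adult donor) at 10% in PBS pH 7.4, mixed 9:1 with serial compound dilutions, 37 °C for 1 h. 0.05% Triton X-100 set 100% lysis, 0.5% DMSO set baseline. MIC from MHB microdilution, 35 °C, […].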

[10] = tested on: Staphylococcus aureus; assay: Antibacterial activity against Staphylococcus aureus clinical isolates after 24 hrs by microdilution method; assay type: functional
Summary of the method: (§2)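 Clinical isolate screen by broth microdilution with about 1-1.2 × 10^6 cells/ml and 24 h incubation. MIC is the lowest concentration with no growth. For isolate collections, MIC90 is the MIC inhibiting ≥90% of isolates. Multidrug resistance was defined as resistance to at least […] antimicrobial class.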

[11] = tested on: Enterococcus sp.; assay: Antibacterial activity against Enterococcus sp. clinical isolates after 24 hrs by microdilution method; assay type: functional; summary of the method: as §2
[12] = tested on: Escherichia coli; assay: Antibacterial activity against Escherichia coli clinical isolates after 24 hrs by microdilution method; assay type: functional; summary of the method: as §2
[13] = tested on: Pseudomonas aeruginosa; assay: Antibacterial activity against Pseudomonas aeruginosa clinical isolates after 24 hrs by microdilution method; assay type: functional; summary of the method: as §2
[14] = tested on: Klebsiella pneumoniae; assay: Antibacterial activity against Klebsiella pneumoniae clinical isolates after 24 hrs by microdilution method; assay type: functional; summary of the method: as §2
[15] = tested on: Staphylococcus epidermidis; assay: Antibiofilm activity against Staphylococcus epidermidis RP62A ATCC 35984/CCUG 31568 incubated for 24 +/- 2 hrs by crystal violet staining based assay; assay type: functional
Summary of the method: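 Mature S. epidermidis RP62A biofilms: filtered overnight TSB culture adjusted to 2 McFarland, diluted in TSB with 1% glucose to about 6 × 10^6 CFU/ml, grown 24 ± 2 h at 37 °C static, then PBS-washed. Compounds in 50% TSBglu added for 24 ± 2 h at 37 °C. Biomass given as % of untreated control; ≥90% eradication threshold. Compounds tested at 2x, 5x and 10x MIC, 4-8 parallels on 2-3 plates, highest and lowest values excluded.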

[16] = Solubility of the compound in PBS
[17] = tested on: Bacillus subtilis; assay: Induction of membrane disruption in Bacillus subtilis 168 expressing luciferase at 12.5 ug/ml measured up to 60 secs by luminescence assay; assay type: functional, organism-based; settings: subsp. subtilis str. 168
Summary of the method: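 Luminescence followed up to […]. Fold induction is maximal luminescence relative to chlorhexidine control (31 or 20 µg/ml). Mean ± SD of two experiments.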

SMILES	MIC [1]	MIC [2]	MIC [3]	MIC [4]	MIC [5]	MIC [6]	EC50 [7]	EC50 [8]	selectivity ratio [9]	MIC [10]	MIC [11]	MIC [12]	MIC [13]	MIC [14]	MBIC=>90 [15]	solubility [16]	Activity [17]
CC(C)(C)c1cc(C(C)(C)C)cc(S(=O)(=O)Nc2ccc(C(=O)NCCNC(=N)N)cc2)c1.Cl	4 µg/mL	4 µg/mL	8 µg/mL	4 µg/mL	32 µg/mL	64 µg/mL	64 µg/mL	> 100 µg/mL	16	8 µg/mL	32 µg/mL	> 128 µg/mL	> 128 µg/mL	> 128 µg/mL	40 µg/mL	> 64 µg/mL	
CN(c1cccc(C(=O)NCCNC(=N)N)c1)S(=O)(=O)c1cc(C(C)(C)C)cc(C(C)(C)C)c1.Cl	4 µg/mL	4 µg/mL	4 µg/mL	2 µg/mL	32 µg/mL	32 µg/mL	95 µg/mL	91 µg/mL	24	8 µg/mL	16 µg/mL	32 µg/mL	32 µg/mL	64 µg/mL	40 µg/mL		Active
Cl.N=C(N)NCCNC(=O)c1ccc(NS(=O)(=O)c2cc(C(F)(F)F)cc(C(F)(F)F)c2)cc1	> 128 µg/mL	> 128 µg/mL	> 128 µg/mL	> 128 µg/mL	> 128 µg/mL	> 128 µg/mL	64 µg/mL	> 100 µg/mL								> 64 µg/mL	
COc1c(C(C)(C)C)cc(S(=O)(=O)Nc2ccc(C(=O)NCCNC(=N)N)cc2)cc1C(C)(C)C.Cl	4 µg/mL	4 µg/mL	4 µg/mL	4 µg/mL	32 µg/mL	64 µg/mL	64 µg/mL	> 100 µg/mL	16	8 µg/mL	64 µg/mL	> 128 µg/mL	32 µg/mL	> 128 µg/mL	40 µg/mL	> 64 µg/mL	
CC(C)(C)c1cc(C(C)(C)C)cc(S(=O)(=O)Nc2cccc(C(=O)NCCNC(=N)N)c2)c1.Cl	8 µg/mL	8 µg/mL	8 µg/mL	4 µg/mL	32 µg/mL	32 µg/mL	92 µg/mL	> 100 µg/mL	12	8 µg/mL	32 µg/mL	64 µg/mL	64 µg/mL	128 µg/mL	40 µg/mL		
CN(c1ccc(C(=O)NCCNC(=N)N)cc1)S(=O)(=O)c1cc(C(C)(C)C)cc(C(C)(C)C)c1.Cl	4 µg/mL	4 µg/mL	4 µg/mL	2 µg/mL	32 µg/mL	16 µg/mL	45 µg/mL	36 µg/mL	11	4 µg/mL	32 µg/mL	32 µg/mL	16 µg/mL	64 µg/mL	40 µg/mL		
